Data taken from paper PMC4832855 (Cancer Science, 2016).
“And” between values parts separate entries of the source, which are not always exact repeats. Identical values can stand only once.

What was measured:
[1] = molecular target: Jak2 (Homo sapiens, UniProt O60674); test: Kinase inhibition profiling at 100 nmol/L; type: biochemical
[2] = molecular target: AurB (Homo sapiens, UniProt Q96GD4); test: Kinase inhibition profiling at 100 nmol/L; type: biochemical; settings: read-out: Inhibition at 100 nmol/L
[3] = system: Btc; test: Kinase inhibition profiling at 100 nmol/L; type: biochemical, human
[4] = molecular target: Lck (Homo sapiens, UniProt P06239); test: Kinase inhibition profiling at 100 nmol/L; type: biochemical; settings: read-out: Inhibition at 100 nmol/L
[5] = molecular target: Met (Homo sapiens, UniProt P08581); test: Kinase inhibition profiling at 100 nmol/L; type: biochemical; settings: read-out: Inhibition at 100 nmol/L
[6] = system: p381; test: Kinase inhibition profiling at 100 nmol/L; type: biochemical, human; settings: p381, 100 nmol/L
[7] = molecular target: focal adhesion kinase (Homo sapiens, UniProt Q05397); test: Kinase inhibition profiling at 100 nmol/L; type: biochemical; settings: read-out: Inhibition at 100 nmol/L
[8] = molecular target: fms‐like tyrosine kinase‐3 (Homo sapiens, UniProt P36888); test: Kinase inhibition profiling at 100 nmol/L; type: biochemical; settings: read-out: Inhibition at 100 nmol/L
[9] = system: HT‐29/GFP human colon cancer cells; test: Anti-proliferative activity; type: cell-based
[10] = system: panel of human malignant cell lines; test: Correlation of antiproliferative activity with anti‐IGF‐1 antibody KM1468; type: cell-based; settings: range of human malignant cell lines (Fig. S1a)
[11] = system: IGF‐1‐induced tyrosine phosphorylation of IGF‐1R in HT‐29/GFP cells; test: In vitro signal transduction assay; type: cell-based, human; settings: 30 nmol/L, 2 hours
Outline: (§1)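 HT-29/GFP colon cancer cells in culture exposed to test compound, then stimulated with human IGF-1 or human insulin; receptor tyrosine phosphorylation and downstream signalling assessed across a concentration series.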

[12] = system: insulin‐induced tyrosine phosphorylation of IR in HT‐29/GFP cells; test: In vitro signal transduction assay; type: cell-based, human; settings: 10 nmol/L, 2 hours
Outline: as §1

[13] = system: IGF‐1‐induced tyrosine phosphorylation of IGF‐R in HT‐29/GFP xenograft; test: In vivo signal transduction assay; parameters: species or system mouse; settings: 40 mg/kg oral, 2 hours before IGF-1
[14] = Pharmacokinetic study in mice, single oral dose; type: in vivo, mouse; settings: for Mean area under the plasma concentration–time curve from time 0 to 24 h / Mean maximum plasma concentration: male SCID mice
Outline: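 Single oral dose of 2, 10 or 20 mg/kg to male mice; plasma sampled over 0–24 h; Cmax, Tmax, elimination half-life and AUC0–24 reported as mean ± SD, n = 3.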

[15] = Phase I first-in-human study: pharmacokinetics; type: in vivo; settings: for half-life / concentration at 1 day / concentration at 28 day / Cmax / Tmax / Vd/F: human, plasma; for Cmax: C max; for Tmax: T max; for Vd/F: VZ/F
[16] = system: advanced solid tumors; test: Phase I first-in-human study: response; type: in vivo
Outline: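 Open-label phase I in patients with refractory advanced solid tumours; oral once daily after overnight fast for 28 days, 1-week observation, then continuous daily dosing; response assessed every 8 weeks by RECIST version 1.0.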

[17] = preliminary in vitro and in vivo studies; ref Kyowa Hakko Kirin Co., Tokyo, unpublished data; cited from earlier work
[18] = male, SCID, mouse, plasma, po, 20 mg/kg
[19] = po, 37.5 mg/day, patients, oral 37.5 mg/day, Day 1 (n = 7), mean ± SD
[20] = po, 37.5 mg/day, patients, oral 37.5 mg/day, Day 28 (n = 5), mean ± SD
[21] = patients, oral 37.5 mg/day, Day 28 (n = 5), mean ± SD
[22] = patients, oral 50 mg/day, Day 28 (n = 4), mean ± SD

Chain of Jak2 (O60674 whole entry): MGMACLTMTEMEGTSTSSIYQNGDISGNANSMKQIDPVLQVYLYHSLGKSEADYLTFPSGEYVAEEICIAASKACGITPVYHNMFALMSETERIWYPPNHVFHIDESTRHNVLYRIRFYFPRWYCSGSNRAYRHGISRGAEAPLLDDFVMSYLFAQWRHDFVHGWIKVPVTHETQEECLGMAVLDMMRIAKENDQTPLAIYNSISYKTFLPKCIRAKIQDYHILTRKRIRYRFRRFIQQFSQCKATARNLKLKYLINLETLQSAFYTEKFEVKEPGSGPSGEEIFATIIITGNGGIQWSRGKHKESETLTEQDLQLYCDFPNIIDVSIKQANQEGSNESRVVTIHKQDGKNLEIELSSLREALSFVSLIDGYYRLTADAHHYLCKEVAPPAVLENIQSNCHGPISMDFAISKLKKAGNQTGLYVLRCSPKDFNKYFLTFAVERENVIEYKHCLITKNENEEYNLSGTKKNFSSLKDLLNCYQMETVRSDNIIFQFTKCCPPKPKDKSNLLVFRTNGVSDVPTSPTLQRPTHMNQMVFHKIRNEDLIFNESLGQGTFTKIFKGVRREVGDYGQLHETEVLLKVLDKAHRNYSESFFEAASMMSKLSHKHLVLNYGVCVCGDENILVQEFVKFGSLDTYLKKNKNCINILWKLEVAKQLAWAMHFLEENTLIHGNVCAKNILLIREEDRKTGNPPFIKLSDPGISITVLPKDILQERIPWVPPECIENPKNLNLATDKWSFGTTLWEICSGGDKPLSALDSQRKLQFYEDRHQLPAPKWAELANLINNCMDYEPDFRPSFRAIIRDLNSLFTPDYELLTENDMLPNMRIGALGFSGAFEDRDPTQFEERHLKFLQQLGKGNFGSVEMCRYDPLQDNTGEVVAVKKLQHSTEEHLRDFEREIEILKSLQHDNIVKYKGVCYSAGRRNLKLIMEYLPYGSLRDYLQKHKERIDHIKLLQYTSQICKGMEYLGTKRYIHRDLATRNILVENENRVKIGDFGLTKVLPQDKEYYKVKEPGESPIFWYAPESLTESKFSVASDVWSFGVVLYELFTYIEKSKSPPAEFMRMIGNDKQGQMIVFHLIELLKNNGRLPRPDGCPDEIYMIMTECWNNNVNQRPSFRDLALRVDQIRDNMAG
Chain of AurB (Q96GD4 whole entry): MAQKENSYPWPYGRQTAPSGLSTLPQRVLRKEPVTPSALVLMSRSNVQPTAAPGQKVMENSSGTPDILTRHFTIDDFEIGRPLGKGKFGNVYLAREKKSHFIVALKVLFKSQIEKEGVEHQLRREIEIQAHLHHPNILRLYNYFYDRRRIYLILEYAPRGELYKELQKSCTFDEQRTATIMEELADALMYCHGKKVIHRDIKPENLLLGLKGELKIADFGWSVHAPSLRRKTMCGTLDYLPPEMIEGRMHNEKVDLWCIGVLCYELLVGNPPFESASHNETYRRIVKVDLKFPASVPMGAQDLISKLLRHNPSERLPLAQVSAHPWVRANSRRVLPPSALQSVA
Chain of AurB (Q9NQS7 803-916 partner limits assumed): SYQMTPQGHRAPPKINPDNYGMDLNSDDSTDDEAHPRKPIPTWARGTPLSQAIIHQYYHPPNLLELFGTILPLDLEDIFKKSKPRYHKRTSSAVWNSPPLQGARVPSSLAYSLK
Chain of Met (P08581 25-1390): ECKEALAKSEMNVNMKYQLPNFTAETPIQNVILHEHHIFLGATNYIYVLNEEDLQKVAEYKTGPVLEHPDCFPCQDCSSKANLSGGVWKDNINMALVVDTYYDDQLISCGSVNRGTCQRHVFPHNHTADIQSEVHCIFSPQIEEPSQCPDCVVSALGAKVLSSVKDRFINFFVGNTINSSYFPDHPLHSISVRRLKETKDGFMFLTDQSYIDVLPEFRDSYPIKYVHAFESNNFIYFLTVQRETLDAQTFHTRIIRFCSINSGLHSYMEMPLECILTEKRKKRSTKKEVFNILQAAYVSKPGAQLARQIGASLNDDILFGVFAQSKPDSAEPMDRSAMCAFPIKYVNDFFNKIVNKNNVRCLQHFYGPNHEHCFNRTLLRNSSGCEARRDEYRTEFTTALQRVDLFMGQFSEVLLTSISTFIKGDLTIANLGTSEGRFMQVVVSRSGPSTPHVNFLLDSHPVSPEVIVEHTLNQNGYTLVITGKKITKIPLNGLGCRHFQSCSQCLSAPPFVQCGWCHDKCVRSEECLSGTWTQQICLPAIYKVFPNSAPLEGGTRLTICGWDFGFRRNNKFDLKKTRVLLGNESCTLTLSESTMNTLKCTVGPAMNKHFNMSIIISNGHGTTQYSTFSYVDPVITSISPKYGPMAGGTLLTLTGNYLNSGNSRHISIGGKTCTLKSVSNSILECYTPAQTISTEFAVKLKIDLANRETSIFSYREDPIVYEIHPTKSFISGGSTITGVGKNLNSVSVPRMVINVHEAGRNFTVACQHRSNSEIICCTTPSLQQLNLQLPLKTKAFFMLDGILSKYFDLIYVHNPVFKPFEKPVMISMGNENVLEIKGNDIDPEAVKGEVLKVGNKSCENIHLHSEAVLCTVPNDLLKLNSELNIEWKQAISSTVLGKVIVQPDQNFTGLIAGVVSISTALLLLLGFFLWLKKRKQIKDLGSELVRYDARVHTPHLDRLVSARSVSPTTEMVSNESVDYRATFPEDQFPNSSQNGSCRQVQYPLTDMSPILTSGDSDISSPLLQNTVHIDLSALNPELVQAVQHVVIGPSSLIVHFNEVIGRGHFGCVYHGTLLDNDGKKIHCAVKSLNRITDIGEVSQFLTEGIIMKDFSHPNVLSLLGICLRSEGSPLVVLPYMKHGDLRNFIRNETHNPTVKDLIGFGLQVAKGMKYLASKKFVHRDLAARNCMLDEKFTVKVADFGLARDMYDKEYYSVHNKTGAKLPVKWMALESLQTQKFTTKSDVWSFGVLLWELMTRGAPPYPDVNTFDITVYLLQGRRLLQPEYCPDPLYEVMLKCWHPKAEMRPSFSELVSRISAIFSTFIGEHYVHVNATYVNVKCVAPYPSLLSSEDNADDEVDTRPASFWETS
Chain of Lck (P06239 whole entry): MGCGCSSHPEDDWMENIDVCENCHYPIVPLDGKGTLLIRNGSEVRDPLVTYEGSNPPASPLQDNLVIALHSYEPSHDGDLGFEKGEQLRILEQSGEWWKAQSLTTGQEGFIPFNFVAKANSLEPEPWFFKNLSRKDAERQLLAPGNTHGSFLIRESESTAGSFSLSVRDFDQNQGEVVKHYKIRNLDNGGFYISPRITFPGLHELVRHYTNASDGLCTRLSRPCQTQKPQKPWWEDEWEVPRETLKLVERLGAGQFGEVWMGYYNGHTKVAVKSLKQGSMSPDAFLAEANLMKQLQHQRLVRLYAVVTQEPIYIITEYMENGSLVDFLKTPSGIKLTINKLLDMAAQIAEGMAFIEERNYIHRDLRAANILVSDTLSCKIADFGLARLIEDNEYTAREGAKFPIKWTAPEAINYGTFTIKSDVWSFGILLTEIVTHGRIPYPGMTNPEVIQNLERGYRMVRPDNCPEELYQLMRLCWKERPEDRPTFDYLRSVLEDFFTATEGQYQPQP
Chain of fms‐like tyrosine kinase‐3 (P36888 27-993): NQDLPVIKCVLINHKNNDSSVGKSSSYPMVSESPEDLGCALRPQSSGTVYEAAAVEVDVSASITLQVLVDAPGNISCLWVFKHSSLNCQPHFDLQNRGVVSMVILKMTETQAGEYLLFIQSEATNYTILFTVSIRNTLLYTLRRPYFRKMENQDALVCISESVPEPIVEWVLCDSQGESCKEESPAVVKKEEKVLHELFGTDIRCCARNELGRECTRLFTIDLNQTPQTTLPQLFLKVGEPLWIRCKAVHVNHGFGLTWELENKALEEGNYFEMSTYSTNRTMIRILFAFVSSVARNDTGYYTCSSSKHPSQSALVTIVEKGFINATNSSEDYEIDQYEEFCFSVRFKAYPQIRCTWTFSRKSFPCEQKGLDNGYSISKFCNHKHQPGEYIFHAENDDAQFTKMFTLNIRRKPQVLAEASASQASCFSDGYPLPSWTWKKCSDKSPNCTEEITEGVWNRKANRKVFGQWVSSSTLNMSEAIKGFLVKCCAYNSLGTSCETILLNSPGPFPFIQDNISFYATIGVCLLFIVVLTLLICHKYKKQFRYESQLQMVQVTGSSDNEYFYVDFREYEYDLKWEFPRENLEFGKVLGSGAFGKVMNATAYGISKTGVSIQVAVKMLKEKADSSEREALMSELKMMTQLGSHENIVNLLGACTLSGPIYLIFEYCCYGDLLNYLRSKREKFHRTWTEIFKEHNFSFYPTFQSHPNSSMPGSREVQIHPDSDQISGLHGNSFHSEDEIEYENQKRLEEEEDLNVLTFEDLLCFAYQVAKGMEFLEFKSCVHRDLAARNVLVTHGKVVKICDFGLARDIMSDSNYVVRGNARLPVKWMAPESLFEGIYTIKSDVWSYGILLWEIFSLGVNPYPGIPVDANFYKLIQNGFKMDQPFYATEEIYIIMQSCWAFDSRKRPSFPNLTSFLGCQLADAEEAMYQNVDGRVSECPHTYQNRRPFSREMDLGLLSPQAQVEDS

Cc1ccsc1C(=O)Nc1cc(CN2CCN(C(=O)CO)CC2)ccc1/C=C/c1n[nH]c2ccccc12 [KW‐2450]
Inhibition at 100 nmol/L ([1]; Jak2, 100 nmol/L): 93.4% | inhibition at 0.1 µM ([1]; read-out: Inhibition at 100 nmol/L, Jak2, 100 nmol/L): > 90% | inhibition at 0.1 µM [2]: 76.8% | Inhibition at 100 nmol/L [3]: 63.2% | inhibition at 0.1 µM [4]: 33.7% | inhibition at 0.1 µM [5]: 33.8% | Inhibition at 100 nmol/L [6]: –2.5% | inhibition at 0.1 µM [7]: > 90% | inhibition at 0.1 µM [8]: > 90% | GI50 [9]: 380 nM | Correlation of degree of in vitro inhibition with that induced by anti‐IGF‐1 antibody KM1468 [10]: highly correlated | Inhibition of IGF‐1‐induced tyrosine phosphorylation of IGF‐1R [11]: complete inhibition | Inhibition of insulin‐induced tyrosine phosphorylation of IR [12]: significant degree of inhibition | Inhibition of in vivo IGF‐1‐induced tyrosine phosphorylation of IGF‐R [13]: inhibited | Mean area under the plasma concentration–time curve from time 0 to 24 h ([14]; oral 2 mg/kg): 136 ng/h/mL | Mean maximum plasma concentration ([14]; oral 2 mg/kg): 37.4 ng/mL | Mean area under the plasma concentration–time curve from time 0 to 24 h ([14]; oral 10 mg/kg): 1320 ng/h/mL | Mean maximum plasma concentration ([14]; oral 10 mg/kg): 568 ng/mL | Mean area under the plasma concentration–time curve from time 0 to 24 h ([14]; oral 20 mg/kg): 3190 ng/h/mL | Mean maximum plasma concentration ([14]; oral 20 mg/kg): 1510 ng/mL | Tmax [14, 18]: 0.25 to 1 h | half-life [14, 18]: 3.71 to 3.99 h | half-life ([15]; oral, 50 mg, Mean elimination half‐life, range across dose levels and day measured, patients, 37.5 and 50 mg, days 1 and 28): 9.74 to 13 h | concentration at 1 day ([15]; po, 37.5 mg/day): 608 ng/mL | concentration at 28 day ([15]; po, 37.5 mg/day): 890 ng/mL | Cmax [15, 19]: 2330 ± 921 ng/mL | Cmax [15, 20]: 2370 ± 1010 ng/mL | Tmax [15, 19]: 2.29 ± 0.95 h | Tmax [15, 20]: 1.99 ± 1.22 h | Vd/F ([15]; po, 37.5 mg/day, patients, oral 37.5 mg/day, Day 1, n = 5, mean ± SD): 19.6 ± 2.91 L | Vd/F ([15]; po, 37.5 mg/day, patients, oral 37.5 mg/day, Day 28, n = 4, mean ± SD): 23.7 ± 3.89 L | half-life ([15]; po, 37.5 mg/day, t 1/2, patients, oral 37.5 mg/day, Day 1, n = 5, mean ± SD): 10.1 ± 3.08 h | half-life ([15]; po, 37.5 mg/day, t 1/2, patients, oral 37.5 mg/day, Day 28, n = 4, mean ± SD): 9.74 ± 2.69 h | concentration at 1 day ([15]; po, 50 mg/day): 671 ng/mL | concentration at 28 day ([15]; po, 50 mg/day): 701 ng/mL | Mean maximum plasma concentration, molar equivalent ([15]; patients, 37.5 mg/day, days 1 and 28): 3385 to 3440 nmol/L | Mean elimination half‐life, range across dose levels and day measured ([15]; patients, 37.5 and 50 mg, days 1 and 28): 10 to 13 h | C min (trough plasma concentration) ([15]; patients, oral 37.5 mg/day, Day 1 (n = 7), mean ± SD): 608 ± 679 ng/mL | CL/F ([15]; patients, oral 37.5 mg/day, Day 1, n = 5, mean ± SD): 1.45 ± 0.53 L/h | C min (trough plasma concentration) [15, 21]: 890 ± 1173 ng/mL | CL/F [15, 21]: 1.56 ± 0.88 L/h | R, accumulation ratio (AUC0–24 on day 28/AUC0–24 on day 1) [15, 21]: 1.57 and 1.57 ± 0.80 | C min (trough plasma concentration) ([15]; patients, oral 50 mg/day, Day 1 (n = 6), mean ± SD): 671 ± 517 ng/mL | CL/F ([15]; patients, oral 50 mg/day, Day 1, n = 5, mean ± SD): 1.48 ± 0.97 L/h | C min (trough plasma concentration) [15, 22]: 701 ± 462 ng/mL | CL/F [15, 22]: 1.69 ± 0.47 L/h | R, accumulation ratio (AUC0–24 on day 28/AUC0–24 on day 1) [15, 22]: 1.27 and 1.27 ± 0.37 | Median progression‐free survival ([16]; 37.5 mg/day): 65.0 days | Patients with stable disease ([16]; 37.5 mg/day): 1 n | Median progression‐free survival ([16]; 50 mg/day): 141 days | Patients with stable disease ([16]; 50 mg/day): 3 n | Complete or partial responses ([16]; 10 patients evaluable for response): no complete or partial responses | Patients with stable disease ([16]; 10 patients evaluable for response, both doses): 40% | Median progression‐free survival ([16]; overall): 66.5 days | Antitumor effect in combination with lapatinib and letrozole [17]: synergistic antitumor effects
